Assay results published in ChEMBL document CHEMBL1250425, “New antimalarials with a triterpenic scaffold from Momordica balsamina” (Bioorg Med Chem, 2010).

Tests used:
MCF7 = assay: Cytotoxicity against human MCF7 cells after 24 hrs by MTT assay; format: cell-based; conditions: MCF7, 24 h
Method in brief: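 MCF-7 grown in RPMI 1640 with 10% heat-inactivated horse serum, 2 mM L-glutamine, antibiotics; 5% CO2, 37 °C. 2 × 10^4 cells/well added to serially diluted compound, 24 h at 37 °C; MTT (5 mg/mL stock) 4 h, then 10% SDS overnight; OD 550 nm (ref 630 nm). Growth inhibition vs cell and medium controls; IC50 as mean ± SD of three experiments.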

[1] = Selectivity index, ratio of IC50 for human MCF7 cells to IC50 for chloroquine-resistant Plasmodium falciparum Dd2; format: toxicity, cell-based; conditions: read-out: Selectivity Index
Plasmodium falciparum [2] = assay: Antimalarial activity against chloroquine-sensitive Plasmodium falciparum 3D7 infected in erythrocytes after 48 hrs by SYBR Green 1-based fluorescence assay; format: functional, organism-based; conditions: 3D7, 48 h
Method in brief: (§1)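 Parasites grown in fresh erythrocytes in RPMI 1640 with 25 mM HEPES, 6.8 mM hypoxanthine, 10% AlbuMAX II, 37 °C under 5% O2/3–5% CO2/N2. Compounds from DMSO stocks tested at 0.156–100 µg/mL in duplicate, with 1% parasitaemia ring stages at 2% haematocrit, 48 h at 37 °C. SYBR Green I lysis buffer added, 1 h dark at room temperature, fluorescence read at 485/535 nm, IC50 by nonlinear fit.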

Plasmodium falciparum [3] = assay: Antimalarial activity against chloroquine-resistant Plasmodium falciparum Dd2 infected in erythrocytes after 48 hrs by SYBR Green 1-based fluorescence assay; format: functional, organism-based; conditions: Dd2, 48 h; method in brief: as §1
[4] = Selectivity index, ratio of IC50 for human MCF7 cells to IC50 for chloroquine-sensitive Plasmodium falciparum 3D7; format: toxicity, cell-based; conditions: read-out: Selectivity Index

`COC(C)(C)/C=C/C[C@@H](C)[C@H]1CC[C@@]2(C)[C@@H]3[C@@H](O[C@H]4O[C@@H](CO)[C@H](O)[C@H](O)[C@@H]4O)C=C4[C@@H](CC[C@H](O)C4(C)C)[C@]3(C)CC[C@]12C` [BALSAMINOSIDE A] showed an IC50 (MCF7) of 19 µM, a selectivity ratio [1] of 4.7 and an IC50 (Plasmodium falciparum [2]) of 4.6 µM. The IC50 (Plasmodium falciparum [3]) was 4 µM and the selectivity ratio [4] was 4.2.
For `C[C@H](C/C=C/C(C)(C)O)[C@H]1CC[C@@]2(C)[C@@H]3[C@@H](O)C=C4[C@@H](CC[C@H](O)C4(C)C)[C@]3(C)CC[C@]12C`, the selectivity ratio [1] was 0.9, the IC50 (Plasmodium falciparum [2]) was 30.6 µM and the IC50 (Plasmodium falciparum [3]) was 50.1 µM. The selectivity ratio [4] was 1.5.
In the case of `C=C(C)[C@@H](O)[C@H](O)C[C@@H](C)[C@H]1CC[C@@]2(C)[C@@H]3[C@@H](O)C=C4[C@@H](CC[C@H](O)[C@]4(C)CO)[C@]3(C)CC[C@]12C` [BALSAMINAPENTAOL A], the selectivity ratio [1] is reported as 1.4, the IC50 (Plasmodium falciparum [2]) is reported as 14.6 µM and the IC50 (Plasmodium falciparum [3]) is reported as 33 µM. The selectivity ratio [4] was 3.2.
Work on `COC(C)(C)/C=C/C[C@@H](C)[C@H]1CC[C@@]2(C)[C@@H]3[C@@H](O)C=C4[C@@H](CC[C@H](O)[C@]4(C)CO)[C@]3(C)CC[C@]12C` [BALSAMINAGENIN B] yielded an IC50 (MCF7) of 34 µM, a selectivity ratio [1] of 1.8 and an IC50 (Plasmodium falciparum [2]) of 18.7 µM. For the same compound, the IC50 (Plasmodium falciparum [3]) was 19.2 µM and the selectivity ratio [4] was 1.8.
Work on `CC(C)=C[C@H](O)C[C@@H](C)[C@H]1CC[C@@]2(C)[C@@H]3C(=O)C=C4[C@@H](CC[C@H](O)C4(C)C)[C@]3(C)CC[C@]12C` [BALSAMINOL E] yielded an IC50 (MCF7) of 44.2 µM, a selectivity ratio [1] of 2.3 and an IC50 (Plasmodium falciparum [2]) of 20.4 µM. For the same compound, the IC50 (Plasmodium falciparum [3]) was 19.6 µM and the selectivity ratio [4] was 2.2.
`CC(C)=CC(=O)C[C@@H](C)[C@H]1CC[C@@]2(C)[C@@H]3C(=O)C=C4[C@@H](CC[C@H](O)[C@]4(C)CO)[C@]3(C)CC[C@]12C` [BALSAMINOL C] gave an IC50 (MCF7) of 70.5 µM, a selectivity ratio [1] of 3.2 and an IC50 (Plasmodium falciparum [2]) of 19.6 µM. For the same compound, the IC50 (Plasmodium falciparum [3]) was 22.4 µM and the selectivity ratio [4] was 3.6.
In the case of `C[C@H](C/C=C/C(C)(C)O)[C@H]1CC[C@@]2(C)[C@@H]3[C@@H](O)C=C4[C@@H](CC[C@H](O)C4(C)C)[C@]3(C)C[C@@H](O)[C@]12C` [CUCURBALSAMINOL A], the IC50 (MCF7) is reported as greater than 133 µM, the selectivity ratio [1] is reported as greater than 7.6 and the IC50 (Plasmodium falciparum [2]) is reported as 13.2 µM. The IC50 (Plasmodium falciparum [3]) was 17.6 µM and the selectivity ratio [4] was greater than 10.1.
`CO[C@H]1C=C2[C@@H](CC[C@H](O)C2(C)C)[C@]2(C)C[C@@H](O)[C@]3(C)[C@@H]([C@H](C)C/C=C/C(C)(C)O)CC[C@@]3(C)[C@H]12` gave an IC50 (MCF7) of 55.4 µM, a selectivity ratio [1] of 2 and an IC50 (Plasmodium falciparum [2]) of 17.7 µM. For the same compound, the IC50 (Plasmodium falciparum [3]) was 28.3 µM and the selectivity ratio [4] was 3.1.
`CO[C@H]1C=C2[C@@H](CC[C@H](O)[C@]2(C)CO)[C@]2(C)CC[C@]3(C)[C@@H]([C@H](C)C[C@@H](O)C=C(C)C)CC[C@@]3(C)[C@H]12` [BALSAMINOL B] showed an IC50 (MCF7) of 31 µM, a selectivity ratio [1] of 1.7 and an IC50 (Plasmodium falciparum [2]) of 15.2 µM. The IC50 (Plasmodium falciparum [3]) was 17.9 µM and the selectivity ratio [4] was 2.
Work on `CC(C)=C[C@H](O)C[C@@H](C)[C@H]1CC[C@@]2(C)[C@@H]3C=C[C@@]45OC[C@]3(CC[C@]12C)[C@@H]4CC[C@H](O)C5(C)C` [KARAVILAGENIN E] yielded a selectivity ratio [1] of 3.7, an IC50 (Plasmodium falciparum [2]) of 7.4 µM and an IC50 (Plasmodium falciparum [3]) of 8.2 µM. It also gave a selectivity ratio [4] of 4.2.
For `C[C@H](C/C=C/C(C)(C)O)[C@H]1CC[C@@]2(C)[C@@H]3[C@@H](O)C=C4[C@@H](CC[C@H](O)[C@]4(C)CO)[C@]3(C)CC[C@]12C` [BALSAMINAGENIN A], the IC50 (MCF7) was 65.1 µM, the selectivity ratio [1] was 2.4 and the IC50 (Plasmodium falciparum [2]) was 19.1 µM. It also gave an IC50 (Plasmodium falciparum [3]) of 27.3 µM and a selectivity ratio [4] of 3.4.
`CC(C)=C[C@H](O)C[C@@H](C)[C@H]1CC[C@@]2(C)[C@@H]3[C@@H](O)C=C4[C@@H](CC[C@H](O)[C@]4(C)CO)[C@]3(C)CC[C@]12C` [BALSAMINOL A] showed a selectivity ratio [1] of 1.7, an IC50 (Plasmodium falciparum [2]) of 17.1 µM and an IC50 (Plasmodium falciparum [3]) of 23.5 µM. For the same compound, the selectivity ratio [4] was 2.3.
With `CC(=O)C[C@@H](C)[C@H]1CC[C@@]2(C)[C@@H]3C(=O)C=C4[C@@H](CC[C@H](O)[C@]4(C)CO)[C@]3(C)CC[C@]12C` [BALSAMINOL D] the IC50 (MCF7) was greater than 133 µM, the selectivity ratio [1] was greater than 2.9 and the IC50 (Plasmodium falciparum [2]) was 25.9 µM. For the same compound, the IC50 (Plasmodium falciparum [3]) was 45.6 µM and the selectivity ratio [4] was greater than 5.1.
